According to ChEMBL document CHEMBL3393023, “Benzimidazole-containing HCV NS5A inhibitors: effect of 4-substituted pyrrolidines in balancing genotype 1a and 1b potency” (Bioorg Med Chem Lett, 2015):

Legend:
[1] = biological target: Cytochrome P450 2D6 (Homo sapiens, UniProt P10635); assay: Inhibition of CYP2D6 (unknown origin); type: ADME
[2] = tested on: Hepatitis C virus; assay: Selectivity index, ratio of EC50 for HCV genotype 1a expressing NS5A Q30R mutant to EC50 for HCV genotype 1a expressing wild type NS5A; type: functional, Hepacivirus hominis, subtype 1a
Method in brief: (§1)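 Recombinant HCV replicon cell lines carrying the single NS5A substitution were tested, with the matching wild-type replicon as reference. The value is the fold shift of activity against the mutant relative to wild-type activity.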

[3] = biological target: Cytochrome P450 2C9 (Homo sapiens, UniProt P11712); assay: Inhibition of CYP2C9 (unknown origin); type: ADME
[4] = biological target: T1, Voltage-gated inwardly rectifying potassium channel KCNH2 (Homo sapiens, UniProt Q12809); assay: Inhibition of human ERG channel by QPatch technique
[5] = Volume of distribution at steady state in iv dosed rat; type: ADME, organism-based; details: in vivo, read-out: Vdss
[6] = Half life in iv dosed rat; type: ADME, organism-based; details: in vivo
[7] = Half life in rat at 3 mg/kg, po; type: ADME, organism-based; design: dose 3 mg/kg, route oral; details: in vivo
Method in brief: (§2)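 Rats were dosed orally at 3 mg/kg as a solution in 30% aqueous PEG-400.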

[8] = Protein binding in rat plasma; type: ADME, cell-free; details: read-out: PPB (converted)
[9] = Clearance in iv dosed rat; type: ADME, organism-based; details: in vivo
[10] = Metabolic stability in rat hepatocytes assessed as compound remaining at 5 uM after 60 mins; type: ADME, cell-based, Hepatocyte; details: read-out: Stability
[11] = Protein binding in human plasma; type: ADME, cell-free; details: read-out: PPB (converted)
[12] = tested on: MDR1 (human); assay: Efflux ratio of permeability in MDCK cells over-expressing human Mdr1; type: ADME, cell-based, Canis lupus familiaris; details: dog
[13] = biological target: Cytochrome P450 3A4 (Homo sapiens, UniProt P08684); assay: Inhibition of CYP3A4 (unknown origin); type: ADME
[14] = tested on: Hepatitis C virus; assay: Antiviral activity against Hepatitis C virus genotype 1a infected in W11.8 cells assessed as decrease in NS5A expression in replicon cell after 4 days by luminescence based ELISA; type: functional, Hepacivirus hominis; details: subtype 1a, W11.8, 96 h
[15] = biological target: T2, Cytochrome P450 1A2 (Homo sapiens, UniProt P05177); assay: Inhibition of CYP1A2 (unknown origin); type: ADME
T2 sequence (P05177 whole entry): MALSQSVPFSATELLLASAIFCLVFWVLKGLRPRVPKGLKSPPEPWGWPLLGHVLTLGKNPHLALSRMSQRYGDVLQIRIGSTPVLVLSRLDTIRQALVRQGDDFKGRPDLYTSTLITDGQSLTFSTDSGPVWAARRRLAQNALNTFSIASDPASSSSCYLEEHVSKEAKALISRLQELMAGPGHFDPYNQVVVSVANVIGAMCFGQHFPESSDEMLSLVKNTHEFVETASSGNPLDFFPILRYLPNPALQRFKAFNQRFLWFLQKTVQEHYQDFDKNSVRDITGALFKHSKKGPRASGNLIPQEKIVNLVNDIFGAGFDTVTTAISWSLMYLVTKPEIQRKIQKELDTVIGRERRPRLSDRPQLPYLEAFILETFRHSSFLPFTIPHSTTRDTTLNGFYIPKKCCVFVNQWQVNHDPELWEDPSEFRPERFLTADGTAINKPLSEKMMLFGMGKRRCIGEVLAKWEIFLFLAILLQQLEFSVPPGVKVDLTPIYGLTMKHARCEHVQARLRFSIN

[16] = tested on: Hepatitis C virus; assay: Antiviral activity against Hepatitis C virus genotype 1b infected in human Huh-5.2 cells assessed as decrease in HCV replicon RNA replication after 4 days by luciferase assay; type: functional, cell-based, Hepacivirus hominis; details: Huh-5-2, 96 h
[17] = tested on: Hepatitis C virus; assay: Selectivity index, ratio of EC50 for HCV genotype 1a expressing NS5A M28T mutant to EC50 for HCV genotype 1a expressing wild type NS5A; type: functional, Hepacivirus hominis, subtype 1a; method in brief: as §1
[18] = biological target: T1, Voltage-gated inwardly rectifying potassium channel KCNH2; assay: Inhibition of human ERG channel by planar technique
[19] = Oral bioavailability in rat at 3 mg/kg; type: ADME, organism-based; details: in vivo; method in brief: as §2
[20] = tested on: Hepatitis C virus; assay: Selectivity index, ratio of EC50 for HCV genotype 1b expressing NS5A Y93H mutant to EC50 for HCV genotype 1b expressing wild type NS5A; type: functional, Hepacivirus hominis; method in brief: as §1
[21] = Metabolic stability in human hepatocytes assessed as compound remaining at 5 uM after 60 mins; type: ADME, cell-based, Hepatocyte; details: read-out: Stability
[22] = biological target: Cytochrome P450 2C19 (Homo sapiens, UniProt P33261); assay: Inhibition of CYP2C19 (unknown origin); type: ADME
[23] = Cytotoxicity against human Huh7ET cells by [3H]-thymidine incorporation assay; type: cell-based; details: Huh7ET cells (Huh-7)
Method in brief: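 Huh-7 ET cells were exposed to 12 test-compound concentrations, each in duplicate. Viability was read by [3H]-thymidine incorporation and CC50 was derived from the curve. A run was accepted only when the positive-control CC50 fell within 40% of its mean value.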

[24] = Permeability from apical to basolateral layer in human Caco2 cells; type: ADME, cell-based; details: Caco-2, read-out: permeability
[25] = tested on: Hepatitis C virus; assay: Selectivity index, ratio of EC50 for HCV genotype 1a expressing NS5A Y93H mutant to EC50 for HCV genotype 1a expressing wild type NS5A; type: functional, Hepacivirus hominis, subtype 1a; method in brief: as §1
[26] = Cmax in rat at 3 mg/kg, po; type: ADME, organism-based; design: dose 3 mg/kg, route oral; details: in vivo; method in brief: as §2
[27] = AUC (0 to 8 hrs) in rat at 3 mg/kg, po; type: ADME, organism-based; design: time < 8 hr, dose 3 mg/kg, route oral; details: plasma; method in brief: as §2

T1 sequence (Q12809 whole entry): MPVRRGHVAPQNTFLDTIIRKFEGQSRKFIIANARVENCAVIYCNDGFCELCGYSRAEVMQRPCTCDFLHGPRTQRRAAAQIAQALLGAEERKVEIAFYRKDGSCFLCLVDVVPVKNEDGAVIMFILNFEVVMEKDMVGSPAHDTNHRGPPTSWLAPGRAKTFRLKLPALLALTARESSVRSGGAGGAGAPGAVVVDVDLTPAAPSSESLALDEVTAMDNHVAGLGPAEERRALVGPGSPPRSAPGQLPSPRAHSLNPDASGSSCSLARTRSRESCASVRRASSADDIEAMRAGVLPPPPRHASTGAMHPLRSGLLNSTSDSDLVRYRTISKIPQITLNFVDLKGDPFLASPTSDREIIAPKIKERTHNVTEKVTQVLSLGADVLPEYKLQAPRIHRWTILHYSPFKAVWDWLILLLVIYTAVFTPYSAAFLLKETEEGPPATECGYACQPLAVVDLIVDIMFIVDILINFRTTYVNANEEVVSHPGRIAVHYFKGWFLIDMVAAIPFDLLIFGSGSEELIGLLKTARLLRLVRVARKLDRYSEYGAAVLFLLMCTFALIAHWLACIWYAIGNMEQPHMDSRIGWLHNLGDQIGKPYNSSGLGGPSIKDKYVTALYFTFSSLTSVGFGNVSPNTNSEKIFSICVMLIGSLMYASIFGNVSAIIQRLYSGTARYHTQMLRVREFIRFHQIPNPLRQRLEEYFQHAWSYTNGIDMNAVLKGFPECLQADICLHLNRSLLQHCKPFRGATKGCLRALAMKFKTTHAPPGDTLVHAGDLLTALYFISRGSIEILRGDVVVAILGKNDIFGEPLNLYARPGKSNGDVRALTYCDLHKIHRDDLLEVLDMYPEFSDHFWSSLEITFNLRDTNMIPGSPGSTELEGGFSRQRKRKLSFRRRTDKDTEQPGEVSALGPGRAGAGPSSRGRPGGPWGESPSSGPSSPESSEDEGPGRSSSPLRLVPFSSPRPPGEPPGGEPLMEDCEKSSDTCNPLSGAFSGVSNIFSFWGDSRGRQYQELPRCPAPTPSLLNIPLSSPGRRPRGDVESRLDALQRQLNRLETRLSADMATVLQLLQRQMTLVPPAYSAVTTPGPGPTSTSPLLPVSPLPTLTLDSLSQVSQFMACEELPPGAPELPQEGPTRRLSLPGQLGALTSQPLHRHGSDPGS
Sequence of Cytochrome P450 2D6 (P10635 whole entry): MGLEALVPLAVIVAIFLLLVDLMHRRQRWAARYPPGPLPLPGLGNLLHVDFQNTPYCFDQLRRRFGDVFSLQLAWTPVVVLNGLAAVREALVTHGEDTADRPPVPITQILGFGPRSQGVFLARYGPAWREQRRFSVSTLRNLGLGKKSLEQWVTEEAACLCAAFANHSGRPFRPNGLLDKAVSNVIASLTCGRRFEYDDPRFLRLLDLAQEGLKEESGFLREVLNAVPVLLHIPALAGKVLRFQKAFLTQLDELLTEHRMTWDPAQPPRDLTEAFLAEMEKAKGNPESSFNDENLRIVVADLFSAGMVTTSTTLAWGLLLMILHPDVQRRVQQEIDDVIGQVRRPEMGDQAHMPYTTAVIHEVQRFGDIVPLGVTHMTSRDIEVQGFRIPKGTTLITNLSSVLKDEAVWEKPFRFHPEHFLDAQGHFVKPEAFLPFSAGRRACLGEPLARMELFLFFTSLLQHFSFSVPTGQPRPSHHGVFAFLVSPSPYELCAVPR
Sequence of Cytochrome P450 3A4 (P08684 whole entry): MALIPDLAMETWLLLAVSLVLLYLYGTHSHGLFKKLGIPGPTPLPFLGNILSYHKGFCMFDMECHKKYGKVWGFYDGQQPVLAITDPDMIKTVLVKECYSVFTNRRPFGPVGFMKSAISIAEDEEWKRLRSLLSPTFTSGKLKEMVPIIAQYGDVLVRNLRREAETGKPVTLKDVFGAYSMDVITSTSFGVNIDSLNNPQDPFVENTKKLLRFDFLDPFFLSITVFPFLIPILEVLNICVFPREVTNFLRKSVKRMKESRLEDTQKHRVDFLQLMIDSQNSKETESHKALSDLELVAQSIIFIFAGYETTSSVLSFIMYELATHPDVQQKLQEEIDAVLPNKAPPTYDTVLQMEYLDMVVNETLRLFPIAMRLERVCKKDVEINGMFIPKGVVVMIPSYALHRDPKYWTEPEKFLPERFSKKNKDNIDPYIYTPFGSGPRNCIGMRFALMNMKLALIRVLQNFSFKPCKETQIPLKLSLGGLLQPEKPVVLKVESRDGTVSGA
Sequence of Cytochrome P450 2C19 (P33261 whole entry): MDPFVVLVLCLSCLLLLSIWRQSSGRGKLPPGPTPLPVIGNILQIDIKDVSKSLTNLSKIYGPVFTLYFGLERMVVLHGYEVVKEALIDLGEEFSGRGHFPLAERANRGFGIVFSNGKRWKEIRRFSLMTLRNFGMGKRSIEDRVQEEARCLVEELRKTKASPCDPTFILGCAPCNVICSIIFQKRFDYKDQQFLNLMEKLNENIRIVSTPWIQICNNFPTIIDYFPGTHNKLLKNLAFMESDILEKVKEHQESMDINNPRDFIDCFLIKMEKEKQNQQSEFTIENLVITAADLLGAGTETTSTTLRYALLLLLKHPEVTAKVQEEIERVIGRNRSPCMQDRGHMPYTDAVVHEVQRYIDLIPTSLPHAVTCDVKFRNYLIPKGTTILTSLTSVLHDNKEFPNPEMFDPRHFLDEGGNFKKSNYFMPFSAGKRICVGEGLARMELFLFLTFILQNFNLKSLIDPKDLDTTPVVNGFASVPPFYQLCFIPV
Sequence of Cytochrome P450 2C9 (P11712 whole entry): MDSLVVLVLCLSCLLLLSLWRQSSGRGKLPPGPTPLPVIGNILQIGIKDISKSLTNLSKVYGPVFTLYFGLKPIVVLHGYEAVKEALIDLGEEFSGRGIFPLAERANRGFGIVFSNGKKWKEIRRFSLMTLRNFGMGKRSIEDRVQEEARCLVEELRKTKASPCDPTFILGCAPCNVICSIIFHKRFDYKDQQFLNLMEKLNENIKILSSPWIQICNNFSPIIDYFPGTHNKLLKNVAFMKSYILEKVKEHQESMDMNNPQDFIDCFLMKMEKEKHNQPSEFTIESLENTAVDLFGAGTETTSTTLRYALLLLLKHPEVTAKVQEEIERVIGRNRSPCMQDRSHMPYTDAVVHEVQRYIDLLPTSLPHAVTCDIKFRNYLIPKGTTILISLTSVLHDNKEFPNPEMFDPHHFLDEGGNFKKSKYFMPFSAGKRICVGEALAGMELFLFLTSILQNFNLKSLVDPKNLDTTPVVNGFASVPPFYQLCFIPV

COC(=O)N[C@H](C(=O)N1C[C@@H](C)C[C@H]1c1nc(-c2ccc(-c3ccc(-c4ccc5[nH]c([C@@H]6C[C@H](C)CN6C(=O)[C@@H](NC(=O)OC)C(C)C)nc5c4)cc3)cc2)c[nH]1)C(C)C
IC50 [1]: > 30 µM | Selectivity ratio [2]: 42 | IC50 [3]: > 30 µM | IC50 [4]: > 30 µM | Vd [5]: 1.4 L/kg | half-life [6]: 2 h | half-life [7]: 3.5 h | fraction unbound [8]: 0.083 | clearance [9]: 9 mL/min/kg | remaining at 1 h, 5 µM [10]: > 90% | fraction unbound [11]: 0.014 | efflux ratio [12]: 1.8 | IC50 [13]: > 30 µM | EC50 [14]: 4 pM | IC50 [15]: > 30 µM | EC50 [16]: 5 pM | Selectivity ratio [17]: 55 | IC50 [18]: > 30 µM | bioavailability [19]: 26% | Selectivity ratio [20]: 100 | remaining at 1 h, 5 µM [21]: > 90% | IC50 [22]: > 30 µM | CC50 [23]: > 20 µM | Papp A→B [24]: 4.1 ×10⁻⁶ cm/s | Selectivity ratio [25]: 8000 | Cmax [26]: 0.03 ng/mL | AUC(0-t) at 8 h [27]: 2080 ng·h/mL
